Results as given in publication PMC3217170 (Biochimica et biophysica acta, 2011).

How the values were obtained:
CCKA receptor = CCKA receptor mediation of PKCθ T538 phosphorylation in pancreatic acini; type: cell-based, rat; conditions: preincubated 5 min, then CCK 10 nM for 1 min
PKCθ / 14-3-3γ = assay: Co-IP association of PKCθ with 14-3-3γ; type: cell-based, rat; conditions: CCK 10 nM or TPA 1 μM, data not shown
PKD (pS744/748) = assay: PKD phosphorylation stimulated by CCK or TPA; type: cell-based, rat; conditions: TPA 1 μM, 5 min, no inhibitor; p<0.05
Procedure, shortened: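 Collagenase-dispersed rat acini preincubated 3 h ± 20 μM PKCθ pseudosubstrate, then CCK (10 nM, 2.5 min) or TPA (1 μM, 5 min), and lysed. Equal protein Western-blotted for pY311 PKCδ, pS744/748 PKD, pS338 RafC or pY416 Src, with total PKCθ and α/β tubulin as loading controls. Bands quantified by densitometry in the linear range. ≥3 experiments; mean±SEM; paired t-test.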

PKCθ / Cbl = assay: Co-IP association of PKCθ with Cbl; type: cell-based, rat; conditions: CCK 10 nM or TPA 1 μM, data not shown
PKCθ / p85 PI3K = assay: Co-IP association of PKCθ with p85 PI3K; type: cell-based, rat
Procedure, shortened: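 Rat acini stimulated with CCK 10 nM or TPA 1 μM, then lysed in CelLytic buffer with vanadate, PMSF and protease inhibitors. Lysate (750 μg/ml) incubated overnight at 4 °C with 4 μg antibody and protein G-agarose. Immunoprecipitates washed with PBS, then analysed by SDS-PAGE and Western blotting.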

PKCθ / RafC = assay: Co-IP association of PKCθ with RafC; type: cell-based, rat; conditions: CCK 10 nM or TPA 1 μM, 2.5 min, 3 independent experiments
PKCθ / MALT-1 = assay: Co-IP association of PKCθ with MALT-1; type: cell-based, rat; conditions: CCK 10 nM or TPA 1 μM, data not shown
PKCθ / tubulin = assay: Co-IP association of PKCθ with tubulin; type: cell-based, rat
Procedure, shortened: (§1)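 Rat pancreatic acini are dispersed by collagenase and preincubated 2 hrs at 37 °C in HEPES (pH 7.45) incubation solution, then left unstimulated or given CCK (10 nM) or TPA (1 μM). Cells are lysed in CelLytic buffer with vanadate, PMSF and protease inhibitors. Lysate (750 μg/ml) is immunoprecipitated overnight at 4 °C with 4 μg anti-PKCθ plus protein G-agarose, PBS-washed, then analysed by SDS-PAGE/Western blot; ≥3 experiments.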

pT538 PKCθ = assay: PKCθ immunofluorescence-cytochemistry; type: cell-based, rat; conditions: TPA 1 μM or CCK 10 nM, 10 minutes; 4 independent experiments
Procedure, shortened: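 Acini left untreated or given TPA 1 μM or CCK 10 nM for 10 min, then washed, fixed, permeabilized and cytocentrifuged onto poly-L-lysine slides. Labelled overnight at 4 °C with rabbit anti-pT538 PKCθ and mouse anti-E-cadherin (1:500), detected with Alexa 488/555 secondaries, nuclei stained with DAPI. Isotype-matched primary as negative control; 4 experiments.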

PKCθ / Akt = assay: Co-IP association of PKCθ with Akt; type: cell-based, rat; conditions: CCK 10 nM or TPA 1 μM, 2.5 min, 3 independent experiments
PKCθ / RafB = assay: Co-IP association of PKCθ with RafB; type: cell-based, rat
Procedure, shortened: as §1

[1] = test system: PKCθ (pT538) in pancreatic acini; assay: PKCθ T538 phosphorylation in rat pancreatic acini; type: cell-based; conditions: 5 independent experiments; for stimulation of PKCθ phosphorylation (pT538), secretagogues: isolated rat pancreatic acini, 5 minutes, Western blot
PKCθ / RafA = assay: Co-IP association of PKCθ with RafA; type: cell-based, rat; conditions: CCK 10 nM or TPA 1 μM, 2.5 min, 3 independent experiments
PKCθ / Lyn = assay: Co-IP association of PKCθ with Lyn; type: cell-based, rat; conditions: CCK 10 nM or TPA 1 μM, 2.5 min, 3 independent experiments
PKCθ [2] = assay: PKCθ translocation to membranes; type: cell-based, rat; conditions: TPA, 5 min incubation; p<0.05; mean±S.E., 5 independent experiments
Procedure, shortened: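 Acini stimulated with CCK for 1 min or TPA for 5 min, then homogenized in Tris pH 7.5 buffer with EGTA/EDTA, vanadate, PMSF and protease inhibitors. The cleared supernatant was spun at 60,000×g for 30 min at 4 °C. The membrane pellet was washed, solubilized in Triton/deoxycholate buffer, sonicated and spun at 10,000×g. Western blot used anti-PKCθ; calpain and E-cadherin served as fraction markers. Results given as % control; 5 experiments.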

[3] = test system: pancreatic acini (amylase secretion); assay: Amylase release from pancreatic acini; type: cell-based, rat; conditions: 15 minutes, basal 1.7±0.2, mean±S.E., 6 experiments
Procedure, shortened: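 Rat pancreatic acini from collagenase digestion; 2 h preincubation ± 20 μM PKCθ pseudosubstrate in HEPES-buffered (pH 7.45) standard incubation solution, then 15 min with secretagogue. Medium amylase measured with Phadebas reagent and expressed as % of total cellular amylase released during incubation. Means±S.E.; paired Student's t-test.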

PKCθ (T538) = conditions: ref [61]; cited from earlier work
PKCθ [4] = conditions: ref [62]; cited from earlier work
CCKB receptors = assay: CCKB receptor mediation of PKCθ T538 phosphorylation in pancreatic acini; type: cell-based, rat; conditions: 1 min, isolated acini, Western blot
PKCθ [5] = conditions: ref [56]; cited from earlier work
PKCδ = conditions: ref [60]; cited from earlier work

O=C(O)Cn1c(C(=O)Nc2nc(-c3ccccc3Cl)cs2)cc2ccccc21 [SR27897, 1-[[2-(4-(2-chlorophenyl)-thiazol-2-yl)aminocarbonyl]indolyl]acetic acid]
inhibition of CCK-stimulated PKCθ phosphorylation, CCKA receptor antagonists (CCKA receptor): completely inhibited

CCCCCCCCCCCCCC(=O)O[C@@H]1[C@@H](C)[C@@]2(O)[C@@H](C=C(CO)C[C@]3(O)C(=O)C(C)=C[C@@H]23)[C@H]2C(C)(C)[C@]12OC(C)=O [TPA, 12-O-tetradecanoylphobol-13-acetate]
association of PKCθ with 14-3-3γ (PKCθ / 14-3-3γ): but not with MALT-1, Bcl-10, 14-3-3γ or Cbl | phosphorylation of PKD stimulated by TPA (PKD (pS744/748)): 19.1±3.0 folds over control | association of PKCθ with Cbl (PKCθ / Cbl): but not with MALT-1, Bcl-10, 14-3-3γ or Cbl | association of PKCθ with p85 PI3K (PKCθ / p85 PI3K): but not an association with p85 PI3K | association of PKCθ with RafC (PKCθ / RafC): increase in the association | association of PKCθ with MALT-1 (PKCθ / MALT-1): but not with MALT-1, Bcl-10, 14-3-3γ or Cbl | association of PKCθ with tubulin (PKCθ / tubulin): but not an association with p85 PI3K, PKD1, RafB, Bcl-10, Cbl, MALT-1, tubulin | phosphoT538 PKCθ in the membrane (immunofluorescence) (pT538 PKCθ): increased in the membrane in both cases (Panel B and C, Fig. 6, respectively), with the increase caused by TPA more prominent | association of PKCθ with Akt (PKCθ / Akt): increase in the association | association of PKCθ with RafB (PKCθ / RafB): but not an association with p85 PI3K, PKD1, RafB | tmax of pT538 PKCθ phosphorylation ([1]; time course): 1.60±0.06 min | pT538 PKCθ phosphorylation, maximum at about 1 min ([1]; time course, 1 min, mean±S.E.): 188±13 % of control | pT538 PKCθ phosphorylation at 30 min ([1]; time course, 30 min, mean±S.E.): 171±23 % of control | association of PKCθ with RafA (PKCθ / RafA): increase in the association | association of PKCθ with Lyn (PKCθ / Lyn): increase in the association | membrane associated PKCθ (PKCθ [2]): 189±59 % of control

C[N+](C)(C)CCOC(N)=O [carbachol]
Amylase secretion (% total), −PKCθ inhibitor ([3]; Carbachol 1 μM): 6.8±0.7 % total | Amylase secretion (% total), −PKCθ inhibitor ([3]; Carbachol 1 mM): 6.2±0.7 % total | stimulation of PKCθ phosphorylation (pT538), secretagogues [1]: stimulated a significant increase

EGF: Epidermal growth factor
T538 PKCθ phosphorylation in A431 cells (PKCθ (T538)): increases T538 PKCθ phosphorylation

IGF: insulin-like growth factor 1
PKCθ catalytic activity in rhabdomyosarcoma cell line (PKCθ [4]): increases PKCθ catalytic activity

bombesin
stimulation of PKCθ phosphorylation (pT538), secretagogues [1]: stimulated a significant increase

gastrin
pT538 PKCθ phosphorylation by gastrin (CCKB receptors): did not produce any increase

insulin: known pancreatic growth factor
PKCθ activation in myocytes (PKCθ [5]): able to increase PKCθ activation

secretin: gastrointestinal hormone that causes an increase in the cAMP
stimulation of PKCθ phosphorylation (pT538), secretagogues [1]: Neither

vasoactive intestinal peptide [VIP]
Amylase secretion (% total), −PKCθ inhibitor ([3]; VIP 10 nM): 3.4±0.6 % total | PKCδ activation in cortical astrocytes (PKCδ): activates PKCδ | stimulation of PKCθ phosphorylation (pT538), secretagogues [1]: Neither
